bCat nuc transl: modulators of beta-catenin nuclear translocation. nuclear translocation activity, % at 5 µM. 0.3% of 190,000 active. HeLa beta-catenin nuclear translocation, immunofluorescence imaging. AID 1665;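 active = nuclear translocation activity above 50% at 5 µM, with a well cell count of 50 or more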;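 also: per-cell ratio of nuclear to cytoplasmic median beta-catenin stain intensity; plate controls were DMSO negative control for no effect and GSK-3 inhibitor IX positive control for full effect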
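test system = HeLa cells, endogenous beta-catenin | dosing = single 5 µM dose plus 0.02–20 µM confirmation series | times = compound treatment 24 h, 37°C, 5% CO2 | technique = beta-catenin immunofluorescence imaging with DAPI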
Dynein cargo inh: dynein cargo transport inhibition; 3617.4 mouse cells, GR-EGFP nuclear translocation imaging; test concentration mostly 20 µM; stimulated with dexamethasone, 1 µM; stronger effect = lower value; z-score, hits read low; 0.47% of 220,000 active; AID 1381;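 active = plate z-score of nuclear minus cytoplasmic receptor signal below a set negative limit, without overly bright fluorescence or cell loss, cut at about -3.5 in these data, passing the limit was not always enough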;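 also: z-score of nuclear minus cytoplasmic ring GR-EGFP intensity difference per well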
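Buffer or medium: tet-free, stripped-serum medium; reagent: dexamethasone at 1.0 µM final, 30 min; incubation: 48 h induction, 1 h compound, 30 min dex at 37 °C; measured by: formaldehyde fixation, Hoechst nuclear stain, 10x automated fluorescence imaging; read-out: nuclear-to-cytoplasmic GR-EGFP distribution per well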
MT stabilize HCS: microtubule stabilization, imaging screen; AID 2205; 0.83% of 200,000 active; HeLa tubulin immunostaining HCS, 24 h; share of cells brighter than vehicle mean+2SD; % tubulin-high responders, % at 10 µM;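 active = plate Z-score above 3 for both tubulin-high and condensed-nucleus cell shares, with cell loss under 80%, at 10 µM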;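 also: anti alpha tubulin signal scored within the nucleus-defined area of each cell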
L major viab: inhibitors of Leishmania major promastigote growth; 9% of 200,000 active; inhibition, % at 10 µM; Leishmania major promastigotes, resazurin fluorescence viability; in the data active = inhibition above about 50%;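 also: promastigotes grown with compound for 44 hours at 28 °C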
HSV augment: increases HSV replication in cells; HSV replication augmentation in cells, fold increase; maximum fold increase; 0.005% of 220,000 active; in the data active = maximum fold increase above about 1.5; tested in PC3 cells
* marks the source's active call; other numbers are inactive results; i = inactive; u = inconclusive; x = not tested or not shown. Shown are actives, neighbours in structure and some others; about 8.9% of the full set was active somewhere.

SMILES	bCat nuc transl	Dynein cargo inh	MT stabilize HCS	L major viab	HSV augment
Cc1cccc(C(=O)NC(=S)Nc2ccc(S(=O)(=O)N3CCCCC3)cc2)c1	-1	1.3	2	100*	i
O=C(NCc1cccs1)C(=O)NCC(c1ccco1)N1CCN(c2ccccc2F)CC1 (stereo not given)	0	0.56	2	6	i
CC(=O)c1ccc(NC(=O)CSc2nc(N)c3cc4c(nc3n2)CCCC4)cc1	-1	-0.028	3	20	i
Cc1ccc(N2C(=O)CC(NNc3nc4ccccc4s3)C2=O)cc1C (stereo not given)	-1	0.53	3	56*	i
COc1cc(NC(=O)CN2CCN(Cc3ccc4c(c3)OCO4)CC2)cc(OC)c1	-3	-0.086	3	86*	x
CC#CCN(CC#CC)S(=O)(=O)c1ccc(S(=O)(=O)N2CCOCC2)cc1	-2	1.6	2	3	i
O=S(=O)(c1ccc(N2CCN(Cc3ccc4c(c3)OCO4)CC2)nc1)N1CCOCC1	1	-0.3	2	93*	i
Cc1c(Cl)cccc1NC(=O)COC(=O)c1c2c(nc3ccccc13)CCN(Cc1ccccc1)C2	-1	-0.11	3	99*	i
COc1ccccc1NC(=O)c1ccc([N+](=O)[O-])cc1[N+](=O)[O-]	x	-0.66	2	85*	i
COc1cccc(NC(=O)CC2COc3ccccc3O2)c1 (stereo not given)	6	-0.42	1	57*	i
O=C(NCc1ccc2c(c1)OCO2)c1c(O)c2cccc3c2n(c1=O)CCC3	0	0.55	5	-4	i
OCC1CCN(Cc2cn(Cc3ccccc3)nc2-c2cc3ccccc3o2)CC1	-2	1.3	3	19	i
C=C(C)C1CC=C(C)/C(=N/NC(=O)c2ccc(NC(=O)CC)cc2)C1 (stereo not given)	1	-0.2	3	99*	i
Cc1cc(C)n2cc(CSc3ccccn3)nc2n1	-6	1.2	3	1	i
CN(C)c1ccc(/C=N/NC(=O)Cn2nnc3ccccc32)cc1	x	0.39	2	-1	i
CN(C)c1ccc(C(=S)N2CCCCC2)cc1Br	-2	-0.83	1	5	i
O=C(NCc1ccccc1F)c1ccc(S(=O)(=O)Nc2cccc(C(F)(F)F)c2)cc1	0	-0.051	4	-1	i
COc1ccc(-n2cnnc2SCC(=O)Nc2cc(S(=O)(=O)N3CCCCC3)ccc2C)cc1	-2	0.35	2	67*	i
COC(=O)CNc1c(-c2ccccn2)nc2ccc(Br)cn12	x	-0.8	2	-1	i
CC(C)OC(=O)c1cc2ccccc2oc1=O	x	-0.092	6	-6	i
CCOc1ccc(C(=O)c2ccccc2C(=O)O)cc1OCC	-1	-0.74	3	-7	i
Cc1cc(C(=O)CN2C(=O)NC3(CCCc4ccccc43)C2=O)c(C)n1Cc1ccccc1 (stereo not given)	-7	0.025	4	53*	u
CC1=CC(C)(C)N2C(=O)C3(SCC(=O)N3c3ccc(O)cc3)c3cc(C)cc1c32 (stereo not given)	0	-0.48	2	24	i
CC(C)N1CCC(=NNc2ccc(S(=O)(=O)N3CCOCC3)cc2[N+](=O)[O-])CC1	3	-0.82	1	99*	i
CCCNc1nc(N2CCCC2)nc(N2CCCC2)n1	0	-1.1	1	89*	i
SMILES	bCat nuc transl	Dynein cargo inh	MT stabilize HCS	L major viab	HSV augment
COc1ccc(NC(=O)CN2CCC(NC(=O)C3CCCCC3)CC2)cc1	-4	-1.1	4	70*	i
Cc1c(-c2cccc(NC(=O)c3cccs3)c2)nc2ncccn12	-3	-0.06	5	75*	i
CC(C)CNC(=O)COc1cccc(C(=O)NCc2ccccc2)c1	-1	-0.28	2	52*	i
O=C(NCCc1c[nH]c2ccccc12)C1CCC(Cn2c(=S)[nH]c3ccccc3c2=O)CC1 (stereo not given)	x	-0.29	3	100*	i
COc1ccc(OCCNC2CCCC2)cc1	-2	-1.1	2	61*	i
CCCCc1nc(NCCO)c(C#N)c2c1CCCC2	-3	-0.64	10	12	i
O=S(=O)(c1ccc(S(=O)(=O)n2cnc3ccccc32)cc1)N1CCCCCC1	-1	-0.4	1	-13	i
COc1ccccc1CNC(=O)COC(=O)c1cc(-c2ccco2)nc2ccccc12	-1	0.27	3	-1	i
O=C(O)C1CCCCC1C(=O)NCCc1c[nH]c2ccccc12 (stereo not given)	x	-0.53	4	6	i
OCC1(Cc2ccccc2)CCN(CCCC2CCCC2)CC1	0	0.3	1	96*	i
Cc1ccc(N(C(=O)CCC(=O)Nc2cc(C)on2)C(C(=O)NC2CCCC2)c2ccccc2)cc1 (stereo not given)	0	-0.015	2	10	i
COc1ccc(C(=O)Nc2ccc3c(c2)nc(CCNC(C)=O)n3C)cc1	x	1.7	2	-4	i
COc1ccccc1/C=C/C(=O)c1ccc(Cl)cc1	0	-0.62	4	86*	i
Nc1nc(SCC(=O)c2cccc([N+](=O)[O-])c2)n[nH]1	-1	1.8	3	14	i
COc1ccc(CC2(CO)CCN(C/C=C/c3ccccc3OC)CC2)cc1	3	-0.27	4	87*	i
Cc1ccc2cc(CN(Cc3ccco3)C(=O)c3cccs3)c(=O)[nH]c2c1	x	0.65	34*	4	i
C/C(=N/NC(=S)Nc1cccc(C)c1)c1cccc([N+](=O)[O-])c1	-1	-0.42	4	-6	i
O=C(CSc1nc2ccccc2c(=O)[nH]1)N1CCCCC1	x	0.64	6	-5	i
CC(Oc1ccc(Cl)cc1Cl)c1nc(-c2ccc(NC(=O)c3cccnc3)cc2)no1 (stereo not given)	x	0.64	3	95*	i
CCCCCCCCNC(=O)/C(C#N)=C/c1ccccc1[N+](=O)[O-]	-3	-0.28	7	58*	i
S=c1[nH]nc(-c2cccc(Cl)c2)n1Cc1ccccc1	-1	-0.33	7	-10	i
COc1nc(N)c(S(=O)(=O)c2ccc(C)cc2)cc1C#N	2	-0.056	1	-1	i
O=C(NCCCCCCNC(=O)c1cccs1)c1cccs1	0	-0.4	2	1	i
CC(=O)c1cc(-c2ccccc2)n(CC(=O)N2CCC(N3CCCCC3)CC2)c1C	x	0.13	3	95*	i
CCCN1C2=C(C(=O)CCC2)C(c2ccc(F)cc2)C2=C1c1ccccc1C2=O (stereo not given)	x	-0.054	2	-5	x

Screening data as filed in PubChem BioAssay.
